Assay results from ChEMBL document CHEMBL4376872, “Scaffold Hopping of Natural Product Evodiamine: Discovery of a Novel Antitumor Scaffold with Excellent Potency against Colon Cancer” (J Med Chem, 2020).
≈ marks a conversion by molar mass, not a printed value. Calls of active or inactive are those of the source. No cut-off for these calls is given here.

How the values were obtained:
[1] = test system: HCT-116; experiment: Antiproliferative activity against human HCT116 cells assessed as reduction in cell viability incubated for 72 hrs by CCK8 assay; format: functional, cell-based; conditions: HCT-116, 72 h
[2] = test system: MDA-MB-435; experiment: Antiproliferative activity against human MDA-MB-435 cells assessed as reduction in cell viability incubated for 72 hrs by CCK8 assay; format: functional, cell-based; conditions: MDA-MB-435, 72 h
[3] = test system: A549; experiment: Antiproliferative activity against human A549 cells assessed as reduction in cell viability incubated for 72 hrs by CCK8 assay; format: functional, cell-based; conditions: A549, 72 h
[4] = test system: K562; experiment: Antiproliferative activity against human K562 cells assessed as reduction in cell viability incubated for 72 hrs by CCK8 assay; format: functional, cell-based; conditions: K562, 72 h
[5] = test system: NCI-H446; experiment: Antiproliferative activity against human NCI-H446 cells assessed as reduction in cell viability incubated for 72 hrs by CCK8 assay; format: functional, cell-based; conditions: NCI-H446, 72 h
[6] = target: T1, DNA topoisomerase 1 (Escherichia coli (strain K12)) (UniProt P06612); experiment: Inhibition of Escherichia coli Top1 assessed as decrease in relaxation of supercoiled pBR322 plasmid DNA at 100 uM using supercoiled pBR322 plasmid DNA as substrate incubated for 15 mins by agarose gel electrophoresis analysis
T1 sequence (whole entry): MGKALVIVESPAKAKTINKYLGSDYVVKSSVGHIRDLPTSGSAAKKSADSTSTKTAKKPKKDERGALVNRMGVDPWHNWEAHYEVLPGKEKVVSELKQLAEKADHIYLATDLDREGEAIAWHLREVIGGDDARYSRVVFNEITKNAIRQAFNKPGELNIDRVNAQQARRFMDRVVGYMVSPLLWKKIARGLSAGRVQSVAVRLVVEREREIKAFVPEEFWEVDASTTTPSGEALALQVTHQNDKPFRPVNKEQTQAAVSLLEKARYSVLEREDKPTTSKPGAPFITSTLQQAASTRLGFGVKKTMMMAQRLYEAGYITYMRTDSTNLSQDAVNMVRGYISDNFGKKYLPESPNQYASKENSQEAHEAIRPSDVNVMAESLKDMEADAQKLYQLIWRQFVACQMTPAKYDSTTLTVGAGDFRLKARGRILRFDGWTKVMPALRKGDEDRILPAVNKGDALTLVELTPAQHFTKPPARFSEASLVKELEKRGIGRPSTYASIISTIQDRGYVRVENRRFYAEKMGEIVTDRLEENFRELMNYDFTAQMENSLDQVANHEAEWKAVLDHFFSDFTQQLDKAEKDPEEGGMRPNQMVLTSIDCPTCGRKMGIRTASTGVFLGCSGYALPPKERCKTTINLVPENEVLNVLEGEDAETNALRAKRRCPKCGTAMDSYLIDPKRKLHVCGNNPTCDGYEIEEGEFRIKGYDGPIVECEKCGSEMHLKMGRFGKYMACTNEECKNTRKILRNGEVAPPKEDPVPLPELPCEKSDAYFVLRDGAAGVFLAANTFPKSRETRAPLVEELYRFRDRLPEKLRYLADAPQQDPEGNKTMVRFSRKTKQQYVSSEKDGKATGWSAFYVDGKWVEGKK

[7] = target: DNA topoisomerase 2-alpha (Homo sapiens) (UniProt P11388); experiment: Inhibition of human Top2alpha assessed as decrease in relaxation of supercoiled pBR322 plasmid DNA at 100 uM using supercoiled pBR322 plasmid DNA as substrate incubated for 30 mins by agarose gel electrophoresis analysis
DNA topoisomerase 2-alpha (Homo sapiens), sequence (P11388 whole entry): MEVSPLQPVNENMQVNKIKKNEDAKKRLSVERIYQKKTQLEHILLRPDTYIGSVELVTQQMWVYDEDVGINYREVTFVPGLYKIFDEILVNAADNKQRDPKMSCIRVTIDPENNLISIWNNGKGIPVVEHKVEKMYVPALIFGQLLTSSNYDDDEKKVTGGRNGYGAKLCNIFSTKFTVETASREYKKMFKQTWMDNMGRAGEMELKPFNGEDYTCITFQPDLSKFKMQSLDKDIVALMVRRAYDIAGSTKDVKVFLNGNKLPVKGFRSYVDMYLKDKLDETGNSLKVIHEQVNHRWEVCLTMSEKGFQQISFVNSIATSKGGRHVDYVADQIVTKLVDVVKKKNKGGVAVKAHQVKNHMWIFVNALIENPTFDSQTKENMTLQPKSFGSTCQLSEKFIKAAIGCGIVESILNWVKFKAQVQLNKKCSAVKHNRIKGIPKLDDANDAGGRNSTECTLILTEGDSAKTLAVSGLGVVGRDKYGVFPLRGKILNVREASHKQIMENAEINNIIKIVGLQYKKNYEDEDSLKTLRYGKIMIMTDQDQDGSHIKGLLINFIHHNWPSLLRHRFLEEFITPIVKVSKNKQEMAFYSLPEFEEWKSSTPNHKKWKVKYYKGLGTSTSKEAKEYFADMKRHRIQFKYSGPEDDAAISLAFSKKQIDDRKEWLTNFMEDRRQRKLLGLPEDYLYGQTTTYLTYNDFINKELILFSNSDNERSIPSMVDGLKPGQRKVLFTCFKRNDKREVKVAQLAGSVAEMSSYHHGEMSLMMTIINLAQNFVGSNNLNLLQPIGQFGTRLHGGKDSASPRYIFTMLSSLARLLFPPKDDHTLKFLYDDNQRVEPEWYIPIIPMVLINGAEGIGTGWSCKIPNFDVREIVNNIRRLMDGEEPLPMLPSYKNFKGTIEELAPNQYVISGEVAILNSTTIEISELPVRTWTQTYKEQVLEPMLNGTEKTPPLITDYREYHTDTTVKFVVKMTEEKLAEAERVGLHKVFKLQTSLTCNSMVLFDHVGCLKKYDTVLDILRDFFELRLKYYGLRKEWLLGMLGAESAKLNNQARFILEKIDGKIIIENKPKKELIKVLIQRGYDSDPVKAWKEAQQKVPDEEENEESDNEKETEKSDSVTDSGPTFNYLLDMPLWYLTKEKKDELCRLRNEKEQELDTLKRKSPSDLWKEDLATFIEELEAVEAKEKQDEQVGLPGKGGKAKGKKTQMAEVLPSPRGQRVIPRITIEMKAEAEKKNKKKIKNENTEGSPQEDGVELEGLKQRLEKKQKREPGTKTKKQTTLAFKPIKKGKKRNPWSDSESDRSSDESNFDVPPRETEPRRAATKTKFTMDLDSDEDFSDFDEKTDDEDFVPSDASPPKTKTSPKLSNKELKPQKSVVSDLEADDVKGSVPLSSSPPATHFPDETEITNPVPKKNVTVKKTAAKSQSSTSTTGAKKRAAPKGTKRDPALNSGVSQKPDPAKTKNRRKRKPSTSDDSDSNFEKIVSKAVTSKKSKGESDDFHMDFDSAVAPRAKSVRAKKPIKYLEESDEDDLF

[8] = target: Tubulin (Sus scrofa) (UniProt P02554+P02550); experiment: (§1) Inhibition of porcine brain tubulin polymerization measured at 1 min interval over 20 mins by absorbance based assay
Tubulin (Sus scrofa), sequence (P02550 whole entry, looked up): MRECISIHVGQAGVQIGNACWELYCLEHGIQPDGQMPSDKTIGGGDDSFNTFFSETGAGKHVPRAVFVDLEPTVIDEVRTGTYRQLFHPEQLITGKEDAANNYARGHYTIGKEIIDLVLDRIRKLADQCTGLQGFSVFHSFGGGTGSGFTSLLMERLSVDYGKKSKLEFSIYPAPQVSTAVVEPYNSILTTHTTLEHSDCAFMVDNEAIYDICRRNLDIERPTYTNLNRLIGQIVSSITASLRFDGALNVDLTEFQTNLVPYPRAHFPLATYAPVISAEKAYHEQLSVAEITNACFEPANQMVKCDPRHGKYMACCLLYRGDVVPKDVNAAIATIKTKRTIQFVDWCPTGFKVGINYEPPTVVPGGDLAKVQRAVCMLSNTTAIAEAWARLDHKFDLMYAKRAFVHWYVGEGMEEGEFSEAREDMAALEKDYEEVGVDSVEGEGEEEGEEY
Tubulin (Sus scrofa), sequence (P02554 whole entry, looked up): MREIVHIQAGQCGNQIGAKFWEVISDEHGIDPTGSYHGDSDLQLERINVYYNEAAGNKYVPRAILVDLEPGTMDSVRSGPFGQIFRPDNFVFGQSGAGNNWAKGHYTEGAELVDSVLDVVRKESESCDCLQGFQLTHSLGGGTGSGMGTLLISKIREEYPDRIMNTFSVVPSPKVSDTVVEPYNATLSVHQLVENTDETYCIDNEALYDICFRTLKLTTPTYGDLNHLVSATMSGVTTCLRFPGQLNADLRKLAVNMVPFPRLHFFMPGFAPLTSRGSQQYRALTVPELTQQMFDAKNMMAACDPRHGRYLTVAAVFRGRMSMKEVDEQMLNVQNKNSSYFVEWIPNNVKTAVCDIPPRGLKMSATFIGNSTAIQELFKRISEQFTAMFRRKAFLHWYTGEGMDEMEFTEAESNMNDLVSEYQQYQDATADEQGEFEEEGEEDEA

[9] = target: Tubulin (Sus scrofa, UniProt P02554+P02550); experiment: as §1
[10] = test system: HCT-116; experiment: Induction of apoptosis in human HCT116 cells at 1 uM incubated for 24 hrs by annexin V-FITC and propidium iodide staining based flow cytometry (reference value: 0.86 %); format: functional
[11] = test system: HCT-116; experiment: Cell cycle arrest in human HCT116 cells assessed as accumulation in S phase at 12 nM incubated for 24 hrs by propidium iodide staining based flow cytometry (reference value: 42.31 %); format: functional
[12] = test system: HCT-116; experiment: Cell cycle arrest in human HCT116 cells assessed as accumulation in G2 phase at 12 nM incubated for 24 hrs by propidium iodide staining based flow cytometry (reference value: 12.52 %); format: functional
[13] = Aqueous solubility of compound at pH 7.4; format: physicochemical
[14] = target: Protein mono-ADP-ribosyltransferase PARP12 (Homo sapiens) (UniProt Q9H0J9); experiment: Inhibition of PARP12 (unknown origin) using biotin-NAD+, NAD+ and sIDNA as substrate at 5 uM incubated for 1 hr by ELISA relative to control
[15] = target: Lysine-specific demethylase 6B (Homo sapiens) (UniProt O15054); experiment: Inhibition of JMJD3 (unknown origin) using biotinylated histone H3 peptide as substrate at 5 uM incubated for 60 mins by AlphaScreen assay relative to control
[16] = target: Tyrosine-protein phosphatase non-receptor type 11 (Homo sapiens) (UniProt Q06124); experiment: Inhibition of SHP2 (unknown origin) using DiFMUP as substrate at 5 uM incubated for 30 mins by fluorescence based analysis
[17] = target: N-lysine methyltransferase KMT5A (Homo sapiens) (UniProt Q9NQR1); experiment: Inhibition of SET8 (unknown origin) using plate-coated histone as substrate at 5 uM incubated for 90 mins in presence of 10 uM SAM by AlphaScreen assay relative to control
N-lysine methyltransferase KMT5A (Homo sapiens), sequence (Q9NQR1 whole entry, the tested form may be a part): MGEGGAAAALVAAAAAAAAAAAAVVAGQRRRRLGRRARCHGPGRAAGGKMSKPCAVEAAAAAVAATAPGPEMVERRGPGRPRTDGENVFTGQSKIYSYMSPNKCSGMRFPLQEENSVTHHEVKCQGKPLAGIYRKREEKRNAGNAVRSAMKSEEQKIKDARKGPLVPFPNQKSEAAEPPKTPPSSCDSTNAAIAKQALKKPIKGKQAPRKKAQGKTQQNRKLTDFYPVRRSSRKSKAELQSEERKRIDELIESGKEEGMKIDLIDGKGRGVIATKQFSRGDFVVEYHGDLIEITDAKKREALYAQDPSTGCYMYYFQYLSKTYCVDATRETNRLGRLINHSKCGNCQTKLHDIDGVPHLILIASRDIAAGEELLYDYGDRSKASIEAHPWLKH

[18] = target: Histone deacetylase 3/Nuclear receptor corepressor 2 (HDAC3/NCoR2) (Homo sapiens) (UniProt O15379+Q9Y618); experiment: Inhibition of C-terminal His-tagged recombinant human HDAC3 (1 to 428 residues)/N-terminal GST-tagged recombinat human NCoR2 (395 to 489 residues) co-expressed in baculovirus infected Sf9 cells using histone peptide 3 as substrate at 5 uM incubated for 30 mins by fluorescence analysis
[19] = target: Epidermal growth factor receptor (Homo sapiens) (UniProt P00533); experiment: Inhibition of EGFR (unknown origin) using poly (Glu, Tyr) as substrate at 5 uM incubated for 40 mins in presence of 10 uM ATP by kiase-Glo luminescence assay relative to control
Epidermal growth factor receptor (Homo sapiens), sequence (P00533 whole entry): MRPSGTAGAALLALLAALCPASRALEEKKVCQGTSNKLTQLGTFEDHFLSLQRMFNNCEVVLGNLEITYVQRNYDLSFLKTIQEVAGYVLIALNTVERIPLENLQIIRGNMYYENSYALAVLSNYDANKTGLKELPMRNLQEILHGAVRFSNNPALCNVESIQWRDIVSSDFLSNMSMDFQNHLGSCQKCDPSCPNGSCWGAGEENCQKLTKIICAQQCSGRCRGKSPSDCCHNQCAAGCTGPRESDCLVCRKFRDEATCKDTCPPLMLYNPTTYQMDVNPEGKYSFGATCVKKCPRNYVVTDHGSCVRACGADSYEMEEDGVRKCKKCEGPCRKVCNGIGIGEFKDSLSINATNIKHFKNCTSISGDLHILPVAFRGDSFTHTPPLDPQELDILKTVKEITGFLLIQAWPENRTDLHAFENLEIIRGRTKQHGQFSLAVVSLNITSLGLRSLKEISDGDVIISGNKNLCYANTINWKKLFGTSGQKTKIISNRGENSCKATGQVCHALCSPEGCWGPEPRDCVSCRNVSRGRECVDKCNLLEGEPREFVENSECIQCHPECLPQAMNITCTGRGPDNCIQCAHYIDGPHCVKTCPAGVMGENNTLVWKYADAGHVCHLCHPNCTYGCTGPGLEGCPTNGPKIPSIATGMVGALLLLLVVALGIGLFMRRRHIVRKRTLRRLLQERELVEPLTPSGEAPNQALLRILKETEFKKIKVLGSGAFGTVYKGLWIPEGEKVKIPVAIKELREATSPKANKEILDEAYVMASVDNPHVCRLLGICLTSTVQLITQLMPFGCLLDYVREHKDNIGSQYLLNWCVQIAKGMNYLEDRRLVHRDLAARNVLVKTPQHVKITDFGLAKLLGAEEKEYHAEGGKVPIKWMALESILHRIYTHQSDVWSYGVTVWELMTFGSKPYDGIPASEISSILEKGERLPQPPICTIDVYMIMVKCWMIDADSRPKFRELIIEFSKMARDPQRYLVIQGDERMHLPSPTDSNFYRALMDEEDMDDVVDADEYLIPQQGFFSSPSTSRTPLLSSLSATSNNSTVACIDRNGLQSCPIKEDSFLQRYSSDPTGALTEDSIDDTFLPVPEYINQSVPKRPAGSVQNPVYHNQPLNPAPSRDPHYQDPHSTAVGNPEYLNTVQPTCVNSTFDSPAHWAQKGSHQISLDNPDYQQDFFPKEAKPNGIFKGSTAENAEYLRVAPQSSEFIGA

[20] = organism: Homo sapiens; experiment: Inhibition of PDE4D7 (unknown origin) using FAM-cAMP as substrate at 5 uM incubated for 1 hr by fluorescence polarization assay relative to control
[21] = target: 3',5'-cyclic-AMP phosphodiesterase 4A (Homo sapiens) (UniProt P27815); experiment: Inhibition of PDE4A4 (unknown origin) using FAM-cAMP as substrate at 5 uM incubated for 1 hr by fluorescence polarization assay relative to control
3',5'-cyclic-AMP phosphodiesterase 4A (Homo sapiens), sequence (P27815 whole entry): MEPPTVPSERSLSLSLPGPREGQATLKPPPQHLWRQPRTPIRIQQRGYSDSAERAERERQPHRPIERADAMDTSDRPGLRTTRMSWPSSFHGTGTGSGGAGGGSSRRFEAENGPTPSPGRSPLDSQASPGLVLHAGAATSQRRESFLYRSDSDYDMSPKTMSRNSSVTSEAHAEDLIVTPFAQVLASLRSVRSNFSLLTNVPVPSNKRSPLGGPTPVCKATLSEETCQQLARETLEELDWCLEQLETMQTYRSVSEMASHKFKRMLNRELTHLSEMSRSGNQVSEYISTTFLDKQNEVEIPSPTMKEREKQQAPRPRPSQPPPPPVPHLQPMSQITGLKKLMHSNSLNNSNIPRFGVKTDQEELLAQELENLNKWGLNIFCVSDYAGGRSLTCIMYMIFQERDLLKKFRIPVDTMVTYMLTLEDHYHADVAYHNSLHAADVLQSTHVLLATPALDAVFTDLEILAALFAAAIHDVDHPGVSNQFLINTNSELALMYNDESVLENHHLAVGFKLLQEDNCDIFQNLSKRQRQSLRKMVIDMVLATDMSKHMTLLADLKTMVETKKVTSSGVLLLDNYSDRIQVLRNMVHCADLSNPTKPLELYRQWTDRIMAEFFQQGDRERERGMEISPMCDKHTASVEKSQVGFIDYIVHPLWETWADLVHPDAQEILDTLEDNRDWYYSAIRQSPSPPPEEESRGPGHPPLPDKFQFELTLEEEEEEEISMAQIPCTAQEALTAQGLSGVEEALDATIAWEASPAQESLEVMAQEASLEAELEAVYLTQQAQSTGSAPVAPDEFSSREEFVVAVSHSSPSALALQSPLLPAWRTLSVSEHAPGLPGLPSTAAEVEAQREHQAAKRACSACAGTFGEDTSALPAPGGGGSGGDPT

[22] = target: T1, DNA topoisomerase 1 (Escherichia coli (strain K12)); experiment: Poison activity at Escherichia coli Top1 assessed as increase in […] band intensity at 12.5 to 100 uM using supercoiled pUC19 plasmid DNA as substrate incubated for 30 mins by agarose gel electrophoresis analysis
In short: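 Supercoiled pUC19 plasmid DNA was incubated with Top1 plus compound at 100, 50, 25 and 12.5 μM. Controls were DNA alone, DNA + Top1, and DNA + Top1 + CPT (100 μM). Products were resolved as gel lanes.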

IC50 [1]: 0.002 µM
IC50 [2]: 1 µM
IC50 [3]: 159 µM
IC50 [4]: < 0.003 µM
IC50 [5]: > 200 µM
inhibition [6]: Active
inhibition [7]: inactive
inhibition [8]: Dose-dependent effect
IC50 [9]: 26.3 µM
solubility [13]: 1.5 µg/mL (≈ 4.27 µM)
inhibition [14]: < 20%
inhibition [15]: < 20%
inhibition [16]: < 20%
inhibition [17]: < 20%
inhibition [18]: < 20%
inhibition [19]: < 20%
inhibition [20]: < 20%
inhibition [21]: < 20%
Compound: COc1ccc2c(c1)cc1n2CCN2C(=O)c3cc(F)ccc3N(C)C12 (configuration not stated)
Activity [10]: 52%
Activity [11]: 40.44%
Activity [12]: 35.49%
Activity [22]: Active
